Laboratory results: ChEMBL document CHEMBL1155036, “Synthesis and biological activity of some new flavonyl-2,4-thiazolidinediones” (Bioorg Med Chem, 2008)

Legend:
[1] = molecular target: Aldo-keto reductase family 1 member B1 (Rattus norvegicus) (UniProt P07943); assay: Inhibition of rat kidney aldose reductase activity assessed as NADPH oxidation at 100 uM
Summary of the method: (§1)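 Assay in 0.067 M phosphate buffer, pH 6.2, with NADPH (2 × 10^-5 M final) and DL-glyceraldehyde substrate (5 × 10^-5 M final). The 340 nm absorbance decrease is followed for 5 min at 37 °C. Drug is added from a 10^-4 M stock in 50% DMF/50% methanol. Percent inhibition is measured at this single drug concentration, and IC50 from a concentration series. Triplicates; mean ± SD of three experiments.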

INS1 [2] = assay: Insulinotropic activity in rat INS1 cells assessed as glucose-mediated insulin release at 10 ug/ml by radioimmunoassay relative to glucose; format: functional
Summary of the method: (§2)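 Rat INS-1 cells are grown 4–6 days to half confluence in RPMI with 10% FCS and penicillin/streptomycin. Cells are washed, then incubated 90 min at 37 °C in KRBH (10 mM HEPES, 0.5% BSA) at 5.6 mM glucose, with or without compound. Secreted insulin is measured by radioimmunoassay with a rat insulin standard and corrected for solvent (ethanol, DMSO). Results are normalized to 5.6 mM glucose = 100%. Mean ± SEM, N = 4–8; ANOVA with Newman–Keuls.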

INS1 [3] = assay: Insulinotropic activity in rat INS1 cells assessed as glucose-mediated insulin release at 1 ug/ml by radioimmunoassay relative to glucose; format: functional; summary of the method: as §2
[4] = molecular target: Aldo-keto reductase family 1 member B1 (Rattus norvegicus, UniProt P07943); assay: Inhibition of rat kidney aldose reductase activity assessed as NADPH oxidation; summary of the method: as §1

Row | inhibition [1] [%] | IC50 [4] [nM] | Structure (SMILES) | Activity (INS1 [2]) [%] | Activity (INS1 [3]) [%]
1 | 56.3 | 852 | O=C(O)CN1C(=O)S/C(=C\c2ccc3oc(-c4ccccc4)cc(=O)c3c2)C1=O | 80.92 | 101.3
2 | 86.6 | 415 | O=C(O)CN1C(=O)S/C(=C\c2cccc(-c3cc(=O)c4ccccc4o3)c2)C1=O | 84.09 | 98.1
3 | 6.74 |  | CCOC(=O)CN1C(=O)S/C(=C\c2ccc(-c3cc(=O)c4ccccc4o3)cc2)C1=O | 128.6 | 106.2
4 | 44.6 |  | O=C(O)CN1C(=O)S/C(=C\c2ccc(-c3cc(=O)c4ccccc4o3)cc2)C1=O | 91.88 | 102.4

Continued, compound first:

Row | Structure (SMILES) | inhibition [1] [%] | IC50 [4] [nM] | Activity (INS1 [2]) [%] | Activity (INS1 [3]) [%]
5 | CCOC(=O)CN1C(=O)S/C(=C\c2ccc3oc(-c4ccccc4)cc(=O)c3c2)C1=O | 14.4 |  | 98.52 | 93.28
6 | O=C1NC(=O)/C(=C/c2ccc(-c3cc(=O)c4ccccc4o3)cc2)S1 | 88.7 | 432 | 23.79 | 55.7
7 | O=C1NC(=O)/C(=C/c2ccc3oc(-c4ccccc4)cc(=O)c3c2)S1 | 64.9 | 683 | 158.9 | 82.55
8 | O=C1NC(=O)/C(=C/c2cccc(-c3cc(=O)c4ccccc4o3)c2)S1 | 22.1 |  | 18.95 | 79.76
9 | CCOC(=O)CN1C(=O)S/C(=C\c2cccc(-c3cc(=O)c4ccccc4o3)c2)C1=O | 12.9 |  | 98.43 | 103.4
10 | COc1ccc(Cl)cc1C(=O)NCCc1ccc(S(=O)(=O)NC(=O)NC2CCCCC2)cc1 [GLYBURIDE] |  |  |  | 179.6
